Source: publication PMC6412122 (Nucleic Acids Research, 2019)

Molecular target: T1, HNA polymerase T6G12_I521L (Thermococcus gorgonarius, UniProt P56689, A485L/A681S/D141A/D669Q/E143A/E609K/E664Q/E730G/I521L/I610M/K659Q/K671H/K674R/L704P/Q665P/R668K/T676R/V589A/V93Q)
T1 sequence (P56689 1-773 V93Q/D141A/E143A/A485L/I521L/V589A/E609K/I610M/K659Q/E664Q/Q665P/R668K/D669Q/K671H/K674R/T676R/A681S/L704P/E730G): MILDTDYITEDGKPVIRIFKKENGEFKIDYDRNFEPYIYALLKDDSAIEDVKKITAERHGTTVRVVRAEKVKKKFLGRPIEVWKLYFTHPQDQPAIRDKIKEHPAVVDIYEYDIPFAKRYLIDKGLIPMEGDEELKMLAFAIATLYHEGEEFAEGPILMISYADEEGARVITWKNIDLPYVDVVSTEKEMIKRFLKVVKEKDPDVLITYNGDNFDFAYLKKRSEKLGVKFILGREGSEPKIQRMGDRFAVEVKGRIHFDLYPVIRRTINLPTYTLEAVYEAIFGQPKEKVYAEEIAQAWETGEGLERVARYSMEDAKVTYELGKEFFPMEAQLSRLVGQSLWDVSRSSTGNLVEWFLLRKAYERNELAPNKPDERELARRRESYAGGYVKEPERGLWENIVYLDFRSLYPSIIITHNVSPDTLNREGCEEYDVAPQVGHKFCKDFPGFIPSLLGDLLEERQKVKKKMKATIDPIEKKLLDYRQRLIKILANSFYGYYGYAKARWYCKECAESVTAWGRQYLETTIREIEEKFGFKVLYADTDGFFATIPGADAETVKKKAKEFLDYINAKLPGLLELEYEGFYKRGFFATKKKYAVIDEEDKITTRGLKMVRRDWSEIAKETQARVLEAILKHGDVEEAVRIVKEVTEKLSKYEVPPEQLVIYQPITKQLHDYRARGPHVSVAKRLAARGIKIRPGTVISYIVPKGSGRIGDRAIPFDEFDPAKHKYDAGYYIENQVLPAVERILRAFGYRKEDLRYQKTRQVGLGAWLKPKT
Type: biochemical
Details: global fitting, k3 fitted; duplex P2T3, 50°C
In short: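 Quench-flow at 50 °C: enzyme with P2T3 in 2× Thermopol mixed with nucleotide plus MgSO4 (1 mM extra Mg2+ final). Nucleotide 1.6–100 µM, 4–5 levels; ageing 5 ms–60 s. Quenched with 0.3 M EDTA; 18% denaturing PAGE; duplicates. Active enzyme level set by active-site titration (50 ms dTTP pulse, quadratic fit). Global Matlab least-squares fit; k3 refitted fixed at 0.01 or 0.02 s−1; SD from covariance matrix.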

k2 = kpol: 0.62 ± 0.13 s⁻¹ | k3: 0.028 ± 0.002 s⁻¹
Structure (SMILES): Cc1cn([C@@H]2CO[C@H](COP(=O)(O)OP(=O)(O)OP(=O)(O)O)[C@@H](O)C2)c(=O)[nH]c1=O [hTTP]
